Measurements from the RNAGym collection of RNA variant scans (doi:10.1126/science.aae0568).
Variants at the floor of the assay were thinned out.

B1: tRNA (parent)
chain: GUUCCGUUGGCGUAAUGGUAACGCGUCUCCCUCCUAAGGAGAAGACUGCGGGUUCGAGUCCCGUACGGAACG

Variants of: B1
Assay: yeast fitness relative to wild type (ratio to wild type); higher = fitter; tRNA-Arg(CCU), competitive growth, 37 C, YPD
How it was run: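 Start and end populations of a pooled competition were compared by 100-nucleotide paired-end sequencing of gene amplicons. The Saccharomyces cerevisiae strains carried tRNA-Arg(CCU) gene variants at the native genomic locus, synthesised with a 3% per-site mutation rate at 69 sites, and competed in YPD at 37°C for 24 hours in six parallel replicates. Darwinian fitness relative to wild type was based on the change in genotype frequencies. Genotypes required ≥ 100 starting reads, and estimates < 0.5 were set to 0.5.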

G17C U19A C24G U26A C34U A69U and G17C U19A C49G C66U cannot be ordered by yeast fitness: ≤ 0.5 for the first, ≤ 0.5 for the second.

Compared with G17C U19C, G17C U19C A65G is lower in yeast fitness: 0.785 for the first, 0.573 for the second.

First: G17C U19C C27U A65C
Second: G17C U19C G68U
The yeast fitness of the first is higher: 0.641 for the first, 0.569 for the second.

G17C U19C U59A and G17C U26A A69C cannot be ordered by yeast fitness: ≤ 0.5 for the first, ≤ 0.5 for the second.

First: G17C U26C
Second: G17C U26C C46U U64A
The yeast fitness of the first is higher: 0.698 for the first, ≤ 0.5 for the second.

G17C U26C U28C C29G A42C G51A and G17C U26G G39C A40U C61U cannot be ordered by yeast fitness: ≤ 0.5 for the first, ≤ 0.5 for the second.

Going from G17C U28A to G17C U28A C30A C31A C60G A65G, the yeast fitness falls from 0.554 to ≤ 0.5.

Compared with G17C U28G C30U C61A A69U, G17C U28G G48A is higher in yeast fitness: ≤ 0.5 for the first, 0.558 for the second.

G17C U28G U54A and G17C U28G U54A C62U A70C cannot be ordered by yeast fitness: ≤ 0.5 for the first, ≤ 0.5 for the second.

First: G17C U32A C66U A70G
Second: G17C U32C
The yeast fitness of the first is lower: ≤ 0.5 for the first, 0.644 for the second.

G17C U32G C33U G56A G58A and G17C U32G C34A A40U A43C cannot be ordered by yeast fitness: ≤ 0.5 for the first, ≤ 0.5 for the second.

Going from G17C U35C A37G G51C to G17C U47A, the yeast fitness rises from ≤ 0.5 to 0.695.

First: G17C U53G
Second: G17C U59G
The yeast fitness of the first is lower: ≤ 0.5 for the first, 0.674 for the second.

First: G17C U64A
Second: G17C U64C
The yeast fitness of the first is lower: 0.662 for the first, 0.845 for the second.

First: G17U A21C G25C
Second: G17U A21G C46U
The yeast fitness of the first is lower: 0.541 for the first, 0.588 for the second.

G17U A37G A42U G48C C49U and G17U A37U A57C cannot be ordered by yeast fitness: ≤ 0.5 for the first, ≤ 0.5 for the second.

Going from G17U A40C to G17U A45U C55U A70C, the yeast fitness falls from 0.823 to ≤ 0.5.

Going from G17U A69C A70G to G17U C24A C31U, the yeast fitness falls from 0.643 to ≤ 0.5.

G17U C27G C30U C60A and G17U C46G U54G cannot be ordered by yeast fitness: ≤ 0.5 for the first, ≤ 0.5 for the second.

G17U C55U A70G and G17U G25A G50A G63C cannot be ordered by yeast fitness: ≤ 0.5 for the first, ≤ 0.5 for the second.

First: G17U G38A G68A
Second: G17U G67C
The yeast fitness of the first is lower: ≤ 0.5 for the first, 0.798 for the second.

Going from G17U U28A C29G C33U C34G A42U to G18A, the yeast fitness rises from ≤ 0.5 to 0.76.

G18A A20C C34U A36U G39C A70U and G18A A20G A69C cannot be ordered by yeast fitness: ≤ 0.5 for the first, ≤ 0.5 for the second.

G18A A20G U54A A70G and G18A A20U A36U A65U cannot be ordered by yeast fitness: ≤ 0.5 for the first, ≤ 0.5 for the second.

Going from G18A A20U A69U to G18A A20U C22U U28A C33U G44C C60A, the yeast fitness falls from 0.686 to ≤ 0.5.

Compared with G18A A20U C27G, G18A A20U C27G U47A is lower in yeast fitness: 0.526 for the first, ≤ 0.5 for the second.

G18A A20U C29G A37U C55A C66U and G18A A20U C29G A37U G48A cannot be ordered by yeast fitness: ≤ 0.5 for the first, ≤ 0.5 for the second.

G18A A20U C60A and G18A A20U U59G cannot be ordered by yeast fitness: ≤ 0.5 for the first, ≤ 0.5 for the second.

First: G18A A21C A37C C66A
Second: G18A A21C A43C G48A G52A G63A
The yeast fitness of the first is higher: 0.695 for the first, ≤ 0.5 for the second.

G18A A21C G23U U32A A42U G48C and G18A A21C G58C C60U cannot be ordered by yeast fitness: ≤ 0.5 for the first, ≤ 0.5 for the second.

First: G18A A21G C66U
Second: G18A A21U
The yeast fitness of the first is lower: ≤ 0.5 for the first, 0.528 for the second.

First: G18A A21U G48A
Second: G18A A21U G68A
The yeast fitness of the first is higher: 0.571 for the first, ≤ 0.5 for the second.

Compared with G18A A21U U32A, G18A A36C U64A is lower in yeast fitness: 0.593 for the first, 0.575 for the second.

Going from G18A A36G A42U A70C to G18A A37C, the yeast fitness falls from 0.784 to 0.727.

G18A A37C A42C C55U and G18A A37G G52C C61A cannot be ordered by yeast fitness: ≤ 0.5 for the first, ≤ 0.5 for the second.

Going from G18A A37U to G18A A37U C61U U64A, the yeast fitness falls from 0.6 to ≤ 0.5.

Compared with G18A A37U G68C, G18A A40G A65G is lower in yeast fitness: 0.579 for the first, ≤ 0.5 for the second.

Compared with G18A A42C, G18A A42G G48C is lower in yeast fitness: 0.635 for the first, ≤ 0.5 for the second.

Going from G18A A42U to G18A A43C, the yeast fitness falls from 0.683 to 0.637.

Compared with G18A A43G, G18A A45C C49U C62G C66U is lower in yeast fitness: 0.904 for the first, ≤ 0.5 for the second.

Going from G18A A45U C55A to G18A A57C, the yeast fitness rises from ≤ 0.5 to 0.626.

First: G18A A57G
Second: G18A A57G A69U
The yeast fitness of the first is higher: 0.854 for the first, ≤ 0.5 for the second.

First: G18A A57U
Second: G18A A57U A70C
The yeast fitness of the first is higher: 0.588 for the first, 0.536 for the second.

First: G18A A65U
Second: G18A A65U A69U
The yeast fitness of the first is higher: 0.729 for the first, 0.718 for the second.

First: G18A A69U
Second: G18A C22A
The yeast fitness of the first is higher: 0.896 for the first, 0.805 for the second.

Going from G18A C22A A37C G48A to G18A C22A C46G U53A C61G A70C, the yeast fitness rises from ≤ 0.5 to 0.583.

Compared with G18A C22A C61A A65G, G18A C22A C61A A65G A70U is higher in yeast fitness: ≤ 0.5 for the first, 0.585 for the second.

Going from G18A C22G to G18A C22G C24G G50A A69C, the yeast fitness falls from 0.856 to ≤ 0.5.

Going from G18A C24A C31A G68U to G18A C24G, the yeast fitness rises from ≤ 0.5 to 0.666.

G18A C24G C27U C62U A70C and G18A C24G C30U cannot be ordered by yeast fitness: ≤ 0.5 for the first, ≤ 0.5 for the second.

G18A C24G C49A and G18A C24G G39C cannot be ordered by yeast fitness: ≤ 0.5 for the first, ≤ 0.5 for the second.

First: G18A C24U
Second: G18A C24U C29U C31U G39C
The yeast fitness of the first is higher: 0.646 for the first, ≤ 0.5 for the second.

Going from G18A C24U C30U C34U U54A to G18A C24U G48C U53G, the yeast fitness rises from 0.531 to 0.583.

Going from G18A C24U G58A to G18A C24U G68C, the yeast fitness rises from ≤ 0.5 to 0.538.

Compared with G18A C27A G48A, G18A C27G is lower in yeast fitness: 0.612 for the first, ≤ 0.5 for the second.

Going from G18A C27G C49G C62G C66U A69C to G18A C27U, the yeast fitness rises from ≤ 0.5 to 0.712.

G18A C27U C34G G48C C49U and G18A C27U U28C C31A C55G cannot be ordered by yeast fitness: ≤ 0.5 for the first, ≤ 0.5 for the second.

Going from G18A C27U U28C C31A C55G C61A to G18A C29A, the yeast fitness falls from 0.572 to 0.539.

Compared with G18A C29A C33U C60G, G18A C29G A37G is higher in yeast fitness: ≤ 0.5 for the first, 0.598 for the second.

Compared with G18A C29G A37G C60A C62G, G18A C29G A37G G44C is lower in yeast fitness: 0.728 for the first, 0.598 for the second.

G18A C29G C49G G63C and G18A C29U A37G cannot be ordered by yeast fitness: ≤ 0.5 for the first, ≤ 0.5 for the second.

G18A C29U A45G A70G and G18A C29U C31A A65G cannot be ordered by yeast fitness: ≤ 0.5 for the first, ≤ 0.5 for the second.

G18A C29U C31A C55U G68C and G18A C29U G52C cannot be ordered by yeast fitness: ≤ 0.5 for the first, ≤ 0.5 for the second.

G18A C29U U35C G52C and G18A C30A C34G cannot be ordered by yeast fitness: ≤ 0.5 for the first, ≤ 0.5 for the second.

G18A C30A G58A G68U and G18A C30G A36C G44C cannot be ordered by yeast fitness: ≤ 0.5 for the first, ≤ 0.5 for the second.

First: G18A C30G A37U C55G
Second: G18A C30U
The yeast fitness of the first is lower: ≤ 0.5 for the first, 0.709 for the second.

G18A C30U A57C and G18A C30U C55G G68A cannot be ordered by yeast fitness: ≤ 0.5 for the first, ≤ 0.5 for the second.

G18A C30U G41C and G18A C30U G41C G50A A65C cannot be ordered by yeast fitness: ≤ 0.5 for the first, ≤ 0.5 for the second.

Compared with G18A C30U G41C G50A G67C, G18A C31A G56C is lower in yeast fitness: 0.666 for the first, ≤ 0.5 for the second.

Going from G18A C31A G56C A65C to G18A C31G A40G C49U G52C, the yeast fitness rises from ≤ 0.5 to 0.618.

Going from G18A C31G A40G G52C to G18A C31U G58A, the yeast fitness rises from ≤ 0.5 to 0.643.

G18A C33A A36C A43G C55G and G18A C33G cannot be ordered by yeast fitness: ≤ 0.5 for the first, ≤ 0.5 for the second.

G18A C33G C34G and G18A C33U cannot be ordered by yeast fitness: ≤ 0.5 for the first, ≤ 0.5 for the second.

First: G18A C33U A42G
Second: G18A C33U A42G C60G C62G
The yeast fitness of the first is higher: 0.54 for the first, ≤ 0.5 for the second.

First: G18A C33U U53A C55A
Second: G18A C34A A37U
The yeast fitness of the first is higher: 0.523 for the first, ≤ 0.5 for the second.

Compared with G18A C34A C46U, G18A C34A C60A is lower in yeast fitness: 0.692 for the first, ≤ 0.5 for the second.

Going from G18A C34A U47C to G18A C34G G48C C49U, the yeast fitness rises from ≤ 0.5 to 0.698.

G18A C34G U54C and G18A C34U A40G C66G cannot be ordered by yeast fitness: ≤ 0.5 for the first, ≤ 0.5 for the second.

G18A C34U A43C and G18A C34U A43C C46G cannot be ordered by yeast fitness: ≤ 0.5 for the first, ≤ 0.5 for the second.

G18A C34U A43C U53G and G18A C34U A43C U53G G68C cannot be ordered by yeast fitness: ≤ 0.5 for the first, ≤ 0.5 for the second.

G18A C34U G39C and G18A C34U G67A cannot be ordered by yeast fitness: ≤ 0.5 for the first, ≤ 0.5 for the second.

G18A C34U U35C and G18A C46A G51C C60U cannot be ordered by yeast fitness: ≤ 0.5 for the first, ≤ 0.5 for the second.

Compared with G18A C46A U64C, G18A C46G A65U is higher in yeast fitness: 0.535 for the first, 0.697 for the second.

In the case of G18A C46U U59C C60A G68A, the yeast fitness is reported as ≤ 0.5.
